Laboratory results: ChEMBL document CHEMBL5712904 (Cancers (Basel), 2018)
Calls of active or inactive are those of the source. The rule behind the calls is not given here.

Columns and labels:
[1] = system: OVCAR-3; assay: Upregulation of GLUT1 in human OVCAR-3 cells at 0.25 mM after 24 hrs by immunoblotting analysis; type: functional, cell-based
[2] = system: SK-OV-3; assay: Upregulation of GLUT1 in human SK-OV-3 cells at 0.25 mM after 24 hrs by immunoblotting analysis; type: functional, cell-based
[3] = system: SK-OV-3; assay: […] of glycolysis in human SK-OV-3 cells ssessed as decrease in conversion of D-[5-3H(N)]-glucose to 3H2O at 0.25 mM incubated for 24 hrs by liquid scintillation counting; type: functional, cell-based
Procedure, shortened: (§1)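 Medium was acidified to 0.2 N HCl, and 3H2O was allowed to diffuse into water for 3 days before scintillation counting. Results are given as % glucose conversion/5 × 10^5 cells/6 h, triplicates.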

[4] = system: OVCAR-3; assay: […] of glycolysis in human OVCAR-3 cells ssessed as decrease in conversion of D-[5-3H(N)]-glucose to 3H2O at 0.25 mM incubated for 24 hrs by liquid scintillation counting; type: functional, cell-based; procedure, shortened: as §1
[5] = system: OVCAR-3; assay: […] of glycolysis in human OVCAR-3 cells ssessed as decrease in conversion of D-[5-3H(N)]-glucose to 3H2O at 2 mM incubated for 24 hrs by liquid scintillation counting; type: functional, cell-based; procedure, shortened: as §1
[6] = system: SK-OV-3; assay: […] of glycolysis in human SK-OV-3 cells ssessed as decrease in conversion of D-[5-3H(N)]-glucose to 3H2O at 2 mM incubated for 24 hrs by liquid scintillation counting; type: functional, cell-based; procedure, shortened: as §1
[7] = system: SK-OV-3; assay: Upregulation of GLUT1 in human SKOV-3 cells at 2 mM after 24 hrs by immunoblotting analysis; type: functional, cell-based
[8] = system: OVCAR-3; assay: Upregulation of GLUT1 in human OVCAR-3 cells at 2 mM after 24 hrs by immunoblotting analysis; type: functional, cell-based
[9] = system: OVCAR-3; assay: […] of glycolysis in human OVCAR-3 cells ssessed as decrease in conversion of D-[5-3H(N)]-glucose to 3H2O at 50 nM incubated for 24 hrs by liquid scintillation counting; type: functional, cell-based; procedure, shortened: as §1
[10] = system: OVCAR-3; assay: Upregulation of GLUT1 in human OVCAR-3 cells at 50 […] after 24 hrs by immunoblotting analysis; type: functional, cell-based
[11] = system: SK-OV-3; assay: […] of glycolysis in human SK-OV-3 cells ssessed as decrease in conversion of D-[5-3H(N)]-glucose to 3H2O at 50 nM incubated for 24 hrs by liquid scintillation counting; type: functional, cell-based; procedure, shortened: as §1
[12] = system: SK-OV-3; assay: Upregulation of GLUT1 in human SK-OV-3 cells at 50 nM after 24 hrs by immunoblotting analysis; type: functional, cell-based
[13] = system: OVCAR-3; assay: Antiproliferative activity against human OVCAR-3 cells assessed as reduction in number of cells at 25 to 75 nM after 24 hrs; type: functional, cell-based; conditions: dose 25-75 nM
Procedure, shortened: (§2)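 Cells were grown in 12-well plates in RPMI 1640 with 10% FBS and treated with 0, 25, 50 or 75 nM inhibitor for 24 h. They were then trypsinized and counted with a Coulter counter. Data are mean ± SD of triplicates.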

[14] = system: A2780; assay: Antiproliferative activity against human A2780 cells assessed as reduction in number of cells at 75 nM after 24 to 72 hrs; type: functional, cell-based; conditions: time 24-72 hrs
Procedure, shortened: (§3)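 For 72-h growth curves, cells in 12-well plates in RPMI 1640 with 10% FBS were grown with or without 75 nM inhibitor. Cell numbers were determined by Coulter counting after trypsinization. Data are mean ± SD of triplicates.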

[15] = system: HEY; assay: Antiproliferative activity against human HEY cells assessed as decrease in size of colonies at 75nM after 3 weeks by crystal violet staining based assay; type: functional, cell-based
[16] = system: SK-OV-3; assay: Antitumor activity against human SK-OV-3 cells xenografted in NSG mouse assessed as reduction tumor volume at 4.5 mg/kg/day, po for 4 weeks relative to control; type: functional; design: scale not given: the % may be the effect or the level left
Procedure, shortened: (§4)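 Female NSG mice aged 6–7 weeks received 4 × 10^6 SKOV-3 cells in serum-free medium s.c. on the right flank. At about 100 mm3, mice were grouped 5 per group and gavaged daily at 0, 1.5, 3 or 4.5 mg/kg for 28 days. Caliper volume was calculated as lw2/2, with body weights tracked and endpoint tumors weighed; mean ± SD.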

[17] = system: OVCAR-3; assay: Antiproliferative activity against human OVCAR-3 cells assessed as reduction in number of cells at 75 nM after 24 to 72 hrs; type: functional, cell-based; conditions: time 24-72 hrs; procedure, shortened: as §3
[18] = system: SK-OV-3; assay: Antiproliferative activity against human SK-OV-3 cells assessed as reduction in number of cells at 75 nM after 24 to 72 hrs; type: functional, cell-based; conditions: time 24-72 hrs; procedure, shortened: as §3
[19] = system: HEY; assay: Antiproliferative activity against human HEY cells assessed as reduction in cell viability after 72 hrs MTT assay; type: functional, cell-based
Procedure, shortened: (§5)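 Cells in RPMI 1640 with 10% FBS were exposed to inhibitor over a range up to 10 µM for 72 h. Viability was read by MTT staining with absorbance at 570 nm, and IC50 was obtained by curve fitting. Data are mean ± SD of triplicates, representative of 3 independent experiments.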

[20] = system: OVCAR-3; assay: Antiproliferative activity against human OVCAR-3 cells assessed as reduction in cell viability after 72 hrs by MTT assay; type: functional, cell-based; conditions: OVCAR-3, 72 h; procedure, shortened: as §5
[21] = Antitumor activity against human derived High-grade serous ovarian cancer cell xenografted in NSG mouse model of OVC-PDX3 assessed as decrease in tumor volume at 4 mg/kg/day, po 30 days relative to control; type: functional, Ovarian carcinoma cell; design: scale not given: the % may be the effect or the level left; conditions: time 30 day
Procedure, shortened: (§6)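 Serous ovarian carcinoma fragments of 1–2 mm3 were implanted s.c. on the right flank of 6–8-week female NSG mice and re-passaged at about 1 cm3. At an average of 100 mm3, mice were grouped 5 per group and gavaged with 4 mg/kg/day for 30 days. Caliper volume was calculated as lw2/2, with body weight monitored and endpoint xenografts weighed.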

[22] = system: HEY; assay: Antiproliferative activity against human HEY cells assessed as decrease in number of colonies at 75nM after 3 weeks by crystal violet staining based assay; type: functional, cell-based
[23] = system: HEY; assay: Antiproliferative activity against human HEY cells assessed as reduction in number of cells at 75 nM after 24 to 72 hrs; type: functional, cell-based; conditions: time 24-72 hrs; procedure, shortened: as §3
[24] = system: SK-OV-3; assay: Antiproliferative activity against human SK-OV-3 cells assessed as decrease in size colonies at 75nM after 3 weeks by crystal violet staining based assay; type: functional, cell-based
Procedure, shortened: (§7)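 Soft agar colony assay: wells pre-coated with 0.6% agar in complete medium, with cells overlaid in medium containing 0.3% agar. Fresh 0.3% agar medium was added every 3–5 days. Inhibitor was 75 nM for SKOV-3 and OVCAR-3. After 3 weeks, colonies were crystal violet stained and counted above 100 μm diameter (SKOV-3, A2780) or 50 μm (OVCAR-3), reported as colonies per well.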

[25] = system: SK-OV-3; assay: Antiproliferative activity against human SK-OV-3 cells assessed as reduction in cell viability after 72 hrs MTT assay; type: functional, cell-based; conditions: SK-OV-3, 72 h; procedure, shortened: as §5
[26] = system: OVCAR-3; assay: Antiproliferative activity against human OVCAR-3 cells assessed as decrease in number of colonies at 75nM after 3 weeks by crystal violet staining based assay; type: functional, cell-based; procedure, shortened: as §7
[27] = system: SK-OV-3; assay: Antiproliferative activity against human SK-OV-3 cells assessed as reduction in number of cells at 25 to 75 nM after 24 hrs; type: functional, cell-based; conditions: dose 25-75 nM; procedure, shortened: as §2
[28] = system: A2780; assay: Antiproliferative activity against human A2780 cells assessed as decrease in number of colonies at 75nM after 3 weeks by crystal violet staining based assay; type: functional, cell-based; procedure, shortened: as §7
[29] = Antitumor activity against human derived High-grade serous ovarian cancer cell xenografted in NSG mouse model of OVC-PDX2 assessed as decrease in tumor volume at 4 mg/kg/day, po 30 days relative to control; type: functional, Ovarian carcinoma cell; design: scale not given: the % may be the effect or the level left; conditions: time 30 day; procedure, shortened: as §6
[30] = Toxicity in NSG mouse xenografted with human derived High-grade serous ovarian cancer cell model of OVC-PDX2 assessed as reduction in body weight at 4 mg/kg/day, po for 30 days relative to control; type: organism-based; conditions: in vivo, 720 h, time 30 day; procedure, shortened: as §6
[31] = system: A2780; assay: Antiproliferative activity against human A2780 cells assessed as decrease in size of colonies at 75nM after 3 weeks by crystal violet staining based assay; type: functional, cell-based; procedure, shortened: as §7
[32] = Antitumor activity against human derived High-grade serous ovarian cancer cell xenografted in NSG mouse model of OVC-PDX2 assessed as decrease in tumor weight at 4 mg/kg/day, po 30 days relative to control; type: functional, Ovarian carcinoma cell; design: scale not given: the % may be the effect or the level left; conditions: time 30 day; procedure, shortened: as §6
[33] = system: A2780; assay: Antiproliferative activity against human A2780 cells assessed as reduction in cell viability up to 2 uM after 72 hrs by MTT assay; type: functional, cell-based; procedure, shortened: as §5
[34] = Toxicity in NSG mouse xenografted with human derived High-grade serous ovarian cancer cell model of OVC-PDX3 assessed as reduction in body weight at 4 mg/kg/day, po for 30 days relative to control; type: organism-based; conditions: in vivo, 720 h, time 30 day; procedure, shortened: as §6
[35] = system: OVCAR-3; assay: Antiproliferative activity against human OVCAR-3 cells assessed as decrease in size of colonies at 75nM after 3 weeks by crystal violet staining based assay; type: functional, cell-based; procedure, shortened: as §7
[36] = Toxicity in NSG mouse xenografted with SK-OV-3 cells assessed as reduction in body weight at 4.5 mg/kg/day, po for 4 weeks relative to control; type: organism-based; design: scale not given: the % may be the effect or the level left; conditions: in vivo, 672 h; procedure, shortened: as §4
[37] = system: SK-OV-3; assay: Antiproliferative activity against human SK-OV-3 cells assessed as decrease in number of colonies at 75nM after 3 weeks by crystal violet staining based assay; type: functional, cell-based; procedure, shortened: as §7
[38] = Antitumor activity against human derived High-grade serous ovarian cancer cell xenografted in NSG mouse model of OVC-PDX3 assessed as decrease in tumor weight at 4 mg/kg/day, po 30 days relative to control; type: functional, Ovarian carcinoma cell; design: scale not given: the % may be the effect or the level left; conditions: time 30 day; procedure, shortened: as §6
[39] = system: SK-OV-3; assay: Antitumor activity against human SK-OV-3 cells xenografted in NSG mouse assessed as reduction tumor weight at 4.5 mg/kg/day, po for 4 weeks relative to control; type: functional; design: scale not given: the % may be the effect or the level left; procedure, shortened: as §4

CCOC(=O)[C@@]1(CCCCCCOc2ccc(Cl)cc2)CO1
Activity [1]: Active
Activity [2]: Active
Activity [3]: Active
Activity [4]: Active

CN(C)C(=N)NC(=N)N
Activity [5]: Active
Activity [6]: Active
Activity [7]: Active
Activity [8]: Active

COc1ccc([C@@H](O)[C@@H](C)Oc2ccc([C@H]3O[C@H](c4ccc(O[C@H](C)[C@H](O)c5ccc6c(c5)OCO6)c(OC)c4)[C@H](C)[C@H]3C)cc2OC)cc1OC
Activity [9]: Active
Activity [10]: Active
Activity [11]: Active
Activity [12]: Active

Cc1c(NC(=O)c2cc(C(N)=O)nc3cc(F)ccc23)c(C(F)(F)F)nn1Cc1ccc(C#N)cc1 [BAY-876]
Activity [13]: Dose-Dependent Effect
Activity [14]: inactive
Activity [15]: Active
Activity [16]: 68%
Activity [17]: Active
Activity [18]: Active
IC50 [19]: 1000 nM
IC50 [20]: 60 nM
Activity [21]: >60%
Activity [22]: Active
Activity [23]: Active
Activity [24]: Active
IC50 [25]: 188 nM
Activity [26]: Active
Activity [27]: Dose-Dependent Effect
Activity [28]: inactive
Activity [29]: >60%
Activity [30]: Non-Toxic
Activity [31]: inactive
Activity [32]: 50%
Activity [33]: inactive
Activity [34]: Non-Toxic
Activity [35]: Active
Activity [36]: 18%
Activity [37]: Active
Activity [38]: 71%
Activity [39]: 66%
